The subject of series [1] is primary adult rat cardiomyocytes. Nature of the series: LDH release of primary cardiomyocytes. It counts as cell-based. The following applies: 12 h. Summed up: (§1)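 Cardiomyocytes came from male SD rats (about 280 g), isolated by Langendorff collagenase II/hyaluronidase perfusion and purified by three gravity sedimentations. They were cultured on laminin in M199 with 10% FBS, penicillin-streptomycin and glutamine. Cells were exposed with or without DOX and with or without test compound for 12 h. Cells and supernatant were measured with commercial ATP and LDH-activity kits. Mean ± SEM.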

Series [2] concerns TFRC. Nature of the series: Immunoblot of TFRC in heart tissues. To be noted: glycnsisitin A with or without DOX, DOX alone in HF tissue. Type of series: in vivo, mouse. In general terms: A western blot detects proteins with antibodies after separation by electrophoresis.
The subject of series [3] is myocardium of DOX-treated mice. The series is described as follows: Myocardial iron content. It counts as in vivo, mouse. The following applies: with or without glycnsisitin A, ferrozine, 550 nm. Summed up: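 Heart tissue from DOX-induced heart-failure mice (± test compound) was homogenised in lysate. Homogenate was mixed 1:1 with permanganate-containing solution A and held 1 h at 60 °C, then cooled. Iron (ferrozine) detection reagent was added for 30 min at room temperature. Absorbance was read at 550 nm and iron content calculated from a standard curve.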

The subject of series [4] is primary adult rat cardiomyocytes. Nature of the series: Total ROS by DCFH-DA staining, flow cytometry. It counts as cell-based. For orientation: A flow cytometer gives signals particle by particle.
Series [5] shares this test system. Nature of the series: Trypan blue staining of dead cells, primary cardiomyocytes + DOX. It counts as cell-based.
Series [6] deals with DOX-induced HF mice. Nature of the series: Serum CK and LDH activity in DOX-induced HF mice. Type of series: in vivo, mouse (ICR). The following applies: glycnsisitin A i.p. daily Days 15–28. In a few lines:
(§2)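 Male ICR mice (about 40 g, 10-week-old, SPF) received a single i.p. DOX dose of 15 mg/kg; heart failure was established by Day 14. On Days 15–28 they were dosed i.p. daily with test compound (50, 100 or 200 mg/kg), cedilanid 150 mg/kg, or PBS 10 mL/kg. Blood was taken 8 h after dosing on Day 29 and spun 4500 rpm, 15 min, 4 °C. Serum CK and LDH activities and BNP and NT-proBNP were measured by kits. Mean ± SEM.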

For series [7], the system named is DOX-induced HF mice. Nature of the series: Survival in acute DOX-induced HF mouse model. Type of series: in vivo, mouse (ICR). In a few lines:
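Male ICR mice (about 40 g, 10 weeks) had acute heart failure induced by a single i.p. 15 mg/kg DOX dose. From Day 15 to 28 they were dosed i.p. daily with test compound (50, 100 or 200 mg/kg), cedilanid 150 mg/kg or PBS 10 mL/kg. Deaths were recorded daily, and survival was analysed by Kaplan–Meier.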

For series [8], the system named is transferrin. The series is described as follows: Immunoblot of transferrin in heart tissues. Type of series: in vivo, mouse.
Series [9] has as its system DOX-induced HF mice. The series is described as follows: Echocardiography in DOX-induced HF mice. It counts as in vivo, mouse (ICR). To be noted: compared with cedilanid. Summed up: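 Male ICR mice (~40 g, 10 weeks) got a single i.p. DOX 15 mg/kg, with HF established by Day 14. On Day 28, 8 h post-dose, mice were anesthetized with avertin on a 37 °C table. M-mode short-axis scans at papillary level (10 MHz, 10–20 cycles) gave LVAWd.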

The test system of series [10] is transferrin–TFRC interaction. Nature of the series: Cellular immunoprecipitation of transferrin with TFRC. Type of series: cell-based. The following applies: anti-His immunoprecipitation, blotted anti-transferrin and anti-TFRC.
For series [11], the system named is primary adult rat cardiomyocytes. Nature of the series: LDH activity in supernatant of primary cardiomyocytes, TFRC neutralization. It counts as cell-based. To be noted: DOX + glycnsisitin A; with or without TFRC block. In a few lines:
(§3)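 Adult cardiomyocytes were isolated from male Sprague-Dawley rats (about 280 g) by Langendorff perfusion with collagenase II and hyaluronidase. They were purified by three gravity sedimentations and cultured on laminin in M199 with 10% FBS, pen-strep and glutamine. Cells were pretreated with TFRC-neutralizing antibody (level not stated), then given DOX ± test compound for 12 h. Cells and supernatant were assayed with commercial LDH-activity or ATP kits. Mean ± SEM.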

For series [12], the system named is DOX-induced HF mice. Nature of the series: BNP and NT-proBNP levels in DOX-induced HF mice. It counts as in vivo, mouse (ICR). The following applies: compared to DOX-induced HF mice. Summed up:
as §2

The target in series [13] is T1, transferrin (Homo sapiens, UniProt P02787). The series is described as follows: SPR on transferrin-coated CM5 sensor chips. Type of series: binding. In a few lines:
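Test compound was flowed over at a range of concentrations and response units recorded. KD was derived by the instrument's evaluation fitting.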

Series [14] has as its system primary adult rat cardiomyocytes. Nature of the series: Iron content of primary cardiomyocytes, TFRC neutralization. Type of series: cell-based. The following applies: glycnsisitin A + DOX; with or without NAb-anti-TFRC pretreatment. In a few lines:
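Langendorff-isolated adult rat cardiomyocytes in six-well plates were pretreated ± TFRC-neutralizing antibody, then given DOX and test compound. After two PBS washes, cells were lysed 2 h at room temperature on a shaker. Lysate was mixed 1:1 with permanganate-containing solution A and held 1 h at 60 °C, then cooled. Ferrozine iron reagent was added for 30 min at room temperature. A550 was read and iron calculated from a standard curve.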

Series [15] has the same test system. The series is described as follows: ATP content of primary cardiomyocytes, TFRC neutralization. It counts as cell-based. The following applies: DOX-injured cardiomyocytes + glycnsisitin A; with or without NAb-anti-TFRC. Summed up:
as §3

Series [16] has the same test system. The series is described as follows: Alamar blue assay, DOX-injured primary cardiomyocytes. It counts as cell-based. Summed up:
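Cardiomyocytes came from male Sprague-Dawley rats (~280 g) by Langendorff perfusion with collagenase II/hyaluronidase/BSA and stepwise CaCl2. Cells were purified by three gravity sedimentations and cultured on laminin in M199 with 10% FBS, penicillin-streptomycin and 1% glutamine. DOX-injured cells received test compound, and viability was read by alamar blue.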
For orientation: Resazurin is reduced to fluorescent resorufin, in cell work by metabolically active cells.

Series [17] concerns TFRC. Nature of the series: Relative mRNA level of TFRC in cardiomyocytes. It counts as cell-based. The following applies: cultured cardiomyocytes.
The target of series [18] is T1, transferrin. Nature of the series: Protein half-life of transferrin after CHX. It counts as cell-based. The following applies: compared with control.
Series [19] relates to primary adult rat cardiomyocytes. Nature of the series: Mitochondrial ROS by MitoSOX staining. To be noted: 10 μmol/L glycnsisitin A with 8.6 μmol/L DOX, 6 h, confocal. Type of series: cell-based. In a few lines: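 Primary adult rat cardiomyocytes in glass-bottomed confocal dishes received test compound and/or DOX for 6 h. They were then loaded with MitoSOX Red for 30 min at 37 °C, 5% CO2, in the dark, and washed three times with warm HBSS containing Ca/Mg. Fluorescence was imaged by laser confocal microscopy (ex 396/em 610 nm).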

Series [20] shares this test system. Nature of the series: ATP levels of primary cardiomyocytes. Type of series: cell-based. The following applies: 12 h. In a few lines:
as §1

For another series, the system named is H9C2 cardiomyocytes. Nature of the series: Alamar blue cell viability, DOX-injured H9C2 cardiomyocytes. It counts as cell-based, rat. To be noted: in vitro model of DOX-induced cardiomyocyte injury. In a few lines: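 H9C2 cells were grown in DMEM with 10% FBS and penicillin-streptomycin at 37 °C, 5% CO2, then seeded at 5000/well overnight. Cells were co-treated with DOX and test compound for 12 h, then incubated 4 h in medium with 10% alamar blue. Fluorescence was read at ex 530/em 590 nm. Viability = (treated − medium)/(control − medium) × 100; EC50 calculated.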

Series [21] concerns the target T1, transferrin. Nature of the series: Relative mRNA level of transferrin in cardiomyocytes. Type of series: cell-based. To be noted: cultured cardiomyocytes.
In series [22] the test system is TFRC. Nature of the series: Protein half-life of TFRC after CHX. Type of series: cell-based. The following applies: compared with control.
In series [23] the test system is DOX-induced HF mice. Nature of the series: Heart histology. Type of series: in vivo, mouse (ICR). To be noted: compared with cedilanid. Summed up:
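Heart failure was induced in male ICR mice by a single i.p. DOX dose (15 mg/kg). Test compound (50/100/200 mg/kg), cedilanid ([…]) or PBS was then given i.p. daily on Days 15–28. Hearts were collected on Day 29, fixed in 4% paraformaldehyde and sectioned. H&E staining was scored for myocardial histopathology; Masson trichrome was quantified as relative fibrosis area.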

The next series concerns cancer cells. The following applies: clinical limitation; ref [29]; cited from earlier work.
The test system of the next series is HF patients. To be noted: supplementation; ref [8], [9]; cited from earlier work.

T1 sequence (P02787 20-698, species assumed): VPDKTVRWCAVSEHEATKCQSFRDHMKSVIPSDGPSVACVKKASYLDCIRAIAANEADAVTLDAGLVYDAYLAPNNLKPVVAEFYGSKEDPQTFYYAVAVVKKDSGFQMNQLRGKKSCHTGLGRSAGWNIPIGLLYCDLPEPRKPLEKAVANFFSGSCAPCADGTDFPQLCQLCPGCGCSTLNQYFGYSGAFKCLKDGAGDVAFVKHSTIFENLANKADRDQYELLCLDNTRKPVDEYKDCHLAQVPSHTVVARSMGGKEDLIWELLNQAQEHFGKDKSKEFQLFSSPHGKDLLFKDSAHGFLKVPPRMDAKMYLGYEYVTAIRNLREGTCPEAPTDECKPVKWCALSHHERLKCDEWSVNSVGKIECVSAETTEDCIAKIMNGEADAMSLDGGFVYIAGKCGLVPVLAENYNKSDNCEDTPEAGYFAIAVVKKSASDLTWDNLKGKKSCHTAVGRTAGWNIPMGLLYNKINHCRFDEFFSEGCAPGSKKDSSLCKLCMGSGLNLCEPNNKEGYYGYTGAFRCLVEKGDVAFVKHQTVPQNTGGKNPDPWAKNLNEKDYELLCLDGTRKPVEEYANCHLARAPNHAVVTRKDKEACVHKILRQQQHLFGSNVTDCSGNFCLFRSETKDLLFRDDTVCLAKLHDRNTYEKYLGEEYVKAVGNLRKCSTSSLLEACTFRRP

As to `COc1cccc2c1C(=O)c1c(O)c3c(c(O)c1C2=O)C[C@@](O)(C(=O)CO)C[C@@H]3O[C@H]1C[C@H](N)[C@H](O)[C@H](C)O1` [DOX, doxorubicin, reference compound], the “LDH release, DOX alone” value in [1] is listed as “elevation in the release of lactate dehydrogenase (LDH)”. In addition, the “TFRC level in mouse myocardium” value in the series on TFRC [2] is “decreased levels of both transferrin and TFRC”. For the same molecule, the myocardial iron content result in series [3] is given as “significant loss of iron”. Further, the “ROS levels, DOX alone” value in [4] is on record as “dramatically increased”. Also, the “increase in the number of trypan blue-positive cells” value in [5] (8.6 μmol/L DOX for 24 h, compared with solvent control) was “approximately fourfold”. Further, in the series with DOX-induced HF mice [6], the “serum CK activity” value was “markedly increased” and the “serum LDH activity” value is reported as “markedly increased”. In the series on DOX-induced HF mice [7] (single i.p. 15 mg/kg DOX), this molecule yielded a mortality rate of 50%. In addition, the “decrease in transferrin expression in heart tissue” value in the series on transferrin [8] (DOX-treated mice, immunoblot ratio to GAPDH) is “over 50%”.

The term Kd denotes the concentration at which binding is half-saturated. Higher therefore signals a looser complex. `CC(C)[C@@H]1NC(=O)[C@@H]2Cc3ccc(cc3)O[C@H]3C[C@H](NC3=O)C(=O)N3CCC[C@H]3C(=O)N[C@@H](Cc3ccc(O)cc3)C(=O)N[C@@H](C(=O)N[C@@H](C(C)C)C(=O)N2)c2cc(ccc2O)C[C@@H](C(=O)O)NC1=O` [Glycnsisitin A]: the “diastolic LV anterior wall diameter (LVAWd)” value in the series on DOX-induced HF mice [9] is “thicker diastolic LV anterior wall diameter”. For the same molecule, the “LDH release, DOX + glycnsisitin A” value in [1] is given as “significantly suppressed”. Besides, the “content of immunoprecipitated transferrin” value in series [10] was “much higher”. In the series with TFRC [2], the “TFRC level in mouse myocardium” value is “consistent with the trend observed for TFRC”. Besides, the “LDH content in supernatant” value in series [11] is on record as “much lower”. Besides, in the series on DOX-induced HF mice [12], the BNP level result was “lower levels” and the NT-proBNP level result is given as “lower levels”. Besides, the myocardial iron content entry in series [3] is reported as “effectively restored to normal”. The molecule further returned a Kd on transferrin [13] of 2.41 µM. Besides, in series [14], the “iron content, DOX-treated cardiomyocytes” value was “restored the decline in iron content”. Also, the ATP production entry in [15] is given as “noticeably augmented ATP production”. For the same molecule, in series [16], the “cell survival (alamar blue)” value was “proved the primary cell protective function”. Further, in series [5] (DOX 8.6 μmol/L + glycnsisitin A), the “cardiotoxicity / cell death (trypan blue)” value is “significantly attenuated the cardiotoxicity induced by DOX and reduced cell death”. Further, the “TFRC mRNA level / transcription” value in the series with TFRC [17] is reported as “increased the TFRC transcription”. For the same molecule, in the series with DOX-induced HF mice [6], the “serum CK activity” value was “completely reversed” and the “serum LDH activity” value was “completely reversed”. For the same molecule, the overall survival rate in the series with DOX-induced HF mice [7] (200 mg/kg i.p. daily Days 15–28 after DOX 15 mg/kg i.p.) is given as 90%. For the same molecule, in the series with DOX-induced HF mice [7] (50, 100, 200 mg/kg i.p. daily Days 15–28 after DOX), the “survival rate, dose dependence” value is on record as “increased in a dose-dependent manner”. In addition, the “half-life of transferrin protein (in words)” value on transferrin [18] is listed as “could increase the half-life of transferrin protein”. Further, in [19], the “mitochondrial ROS generation” value was “significantly attenuated the excessive generation of mitochondrial ROS”. In series [20] (presence vs absence of glycnsisitin A, with DOX), the “total ATP levels following DOX induction” value was “a substantial difference was observed”. For the same molecule, the “total ATP levels, normal conditions” value in series [20] (primary cardiomyocytes without DOX) is given as “did not have an impact on ATP levels”. The “cardioprotective activity, relative to glycnsisitins B and C” value in the series on H9C2 cardiomyocytes is “stronger cardioprotective activity than glycnsisitins B and C”. At transferrin [21], the “transferrin mRNA level” value is listed as “did not affect the mRNA content of transferrin”. The “TFRC stability (in words)” value with TFRC [22] is reported as “decreased TFRC stability”. In the series on DOX-induced HF mice [23] (H&E), the pathology score result was “lower pathology score”. For the same molecule, in the series with DOX-induced HF mice [23] (Masson trichrome), the collagen deposition result is on record as “lesser collagen deposition”. Moreover, in the series with transferrin [8] (regardless of the presence of DOX), the “total transferrin level in mouse myocardium” value was “significantly increased the total transferrin levels”.

For `C[C@@H](CN1CC(=O)NC(=O)C1)N1CC(=O)NC(=O)C1` [dexrazoxane (DXZ), dexrazoxane], the chemotherapy resistance result in the series on cancer cells is “potential to confer chemotherapy resistance to cancer cells”.

Turning to “ferric derisomaltose [ferric derisomaltose (FDI)]”, the “HF symptoms and rehospitalization” value with HF patients is “could alleviate HF symptoms and reduce rehospitalization”.

The values above are taken from paper PMC11252382 (Acta Pharmaceutica Sinica. B, 2024).
